Reference: ChEMBL document CHEMBL1143425, “Paradoxical growth effect of caspofungin observed on biofilms and planktonic cells of five different Candida species” (2007)
≈ marks a conversion by molar mass, not a printed value. Calls of active or inactive are those of the source.

Legend:
[1] = tested on: Candida albicans; assay: Antimicrobial activity against Candida albicans BR-A4 grown as planktonic cell after 48 hrs by XTT reduction assay; format: functional
Procedure, shortened: (§1)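 Planktonic broth microdilution followed CLSI M27-A2, with caspofungin dissolved in water. After 48 h, XTT-menadione was added to the wells and plates were kept 1 h at 35°C in the dark. Plates were then centrifuged and supernatant A490 was read. MIC was the lowest concentration giving a 50% decrease in metabolic activity versus drug-free control. Paradoxical growth was defined as ≥20% of control activity above the MIC.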

[2] = tested on: Candida parapsilosis; assay: Antimicrobial activity against Candida parapsilosis BR-A29 grown as planktonic cell after 48 hrs by XTT reduction assay; format: functional; details: Lodderomyces parapsilosis; procedure, shortened: as §1
[3] = tested on: Candida orthopsilosis; assay: Antimicrobial activity against Candida orthopsilosis BR-A33 grown as planktonic cell after 48 hrs by XTT reduction assay; format: functional; details: Lodderomyces orthopsilosis
Procedure, shortened: (§2)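 Planktonic cells were tested by CLSI M27-A2 broth microdilution with caspofungin in water, incubated 48 h. XTT-menadione was added to each well, plates were held 1 h at 35°C in the dark and centrifuged, and supernatant absorbance was read at 490 nm. MIC was defined as 50% decrease in metabolic activity versus drug-free control. PG was defined as ≥20% of control activity at concentrations above MIC.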

[4] = tested on: Candida orthopsilosis; assay: Antimicrobial activity against Candida orthopsilosis BR-A38 grown as planktonic cell after 48 hrs by XTT reduction assay; format: functional; details: Lodderomyces orthopsilosis; procedure, shortened: as §1
[5] = tested on: Candida tropicalis; assay: Antimicrobial activity against Candida tropicalis BR-A9 grown as planktonic cell assessed as concentration producing paradoxical growth after 48 hrs by XTT reduction assay; format: functional
Procedure, shortened: (§3)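 Planktonic broth microdilution followed CLSI M27-A2, with caspofungin dissolved in water. After 48 h, XTT-menadione was added to each well and plates were incubated 1 h at 35°C in the dark. Cells were pelleted by centrifugation and the supernatant was read at 490 nm. MIC was the lowest concentration giving a 50% drop in metabolic activity versus the drug-free control. PG was ≥20% of drug-free activity above the MIC.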

[6] = tested on: Candida tropicalis; assay: Antimicrobial activity against Candida tropicalis BR-A20 grown as planktonic cell assessed as paradoxical growth after 48 hrs by XTT reduction assay; format: functional, organism-based; procedure, shortened: as §3
[7] = tested on: Candida parapsilosis; assay: Antimicrobial activity against Candida parapsilosis BR-A26 grown as planktonic cell assessed as concentration producing paradoxical growth after 48 hrs by XTT reduction assay; format: functional; procedure, shortened: as §3
[8] = tested on: Candida parapsilosis; assay: Antimicrobial activity against Candida parapsilosis BR-A29 grown as planktonic cell assessed as concentration producing paradoxical growth after 48 hrs by XTT reduction assay; format: functional; procedure, shortened: as §3
[9] = tested on: Candida orthopsilosis; assay: Antimicrobial activity against Candida orthopsilosis BR-A32 grown as planktonic cell assessed as paradoxical growth after 48 hrs by XTT reduction assay; format: functional, organism-based; procedure, shortened: as §2
[10] = tested on: Candida metapsilosis; assay: Antimicrobial activity against Candida metapsilosis BR-A43 grown as planktonic cell assessed as paradoxical growth after 48 hrs by XTT reduction assay; format: functional, organism-based; procedure, shortened: as §2
[11] = tested on: Candida metapsilosis; assay: Antimicrobial activity against Candida metapsilosis BR-A44 grown as planktonic cell assessed as paradoxical growth after 48 hrs by XTT reduction assay; format: functional, organism-based; procedure, shortened: as §2
[12] = tested on: Candida orthopsilosis; assay: Antimicrobial activity against Candida orthopsilosis BR-A32 grown as biofilm after 48 hrs by XTT reduction assay; format: functional; details: Lodderomyces orthopsilosis
Procedure, shortened: (§4)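 Isolates were grown on Sabouraud agar (30°C, 24 h), then overnight in RPMI 1640 with MOPS, pH 7.0, at 35°C with shaking. Cells were washed and set to ~1 × 10^7 cells/ml, attached 1.5 h at 37°C, and grown 24 h. Biofilms were then exposed to caspofungin in 10 twofold dilutions (2–1,024 μg/ml) for 48 h at 35°C with shaking. Read-out was XTT-menadione, 1 h, 35°C, dark, A490, cell-free blank subtracted. MIC was the 50% drop in activity versus drug-free control. Tested in duplicate.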

[13] = tested on: Candida orthopsilosis; assay: Antimicrobial activity against Candida orthopsilosis BR-A34 grown as biofilm after 48 hrs by XTT reduction assay; format: functional; details: Lodderomyces orthopsilosis; procedure, shortened: as §4
[14] = tested on: Candida tropicalis; assay: Antimicrobial activity against Candida tropicalis BR-A14 grown as biofilm assessed as paradoxical growth after 48 hrs by XTT reduction assay; format: functional, organism-based
Procedure, shortened: (§5)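 Clinical isolates were grown overnight (18 h, 35°C, 120 rpm) in RPMI 1640 with MOPS, pH 7.0, then washed and set to ~1 × 10^7 cells/ml. Cells attached for 1.5 h at 37°C, 75 rpm, then biofilms grew 24 h. Caspofungin was given as doubling dilutions of 2–1,024 μg/ml for 48 h at 35°C, 75 rpm. Read-out was XTT-menadione in PBS, 1 h at 35°C in the dark, A490, cell-free blank subtracted. MIC was a 50% drop in activity versus drug-free; PG was >50% of control above MIC. Run in duplicate.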

[15] = tested on: Candida tropicalis; assay: Antimicrobial activity against Candida tropicalis BR-A18 grown as biofilm assessed as paradoxical growth after 48 hrs by XTT reduction assay; format: functional, organism-based; procedure, shortened: as §5
[16] = tested on: Candida metapsilosis; assay: Antimicrobial activity against Candida metapsilosis BR-A41 grown as biofilm assessed as concentration producing paradoxical growth after 48 hrs by XTT reduction assay; format: functional
Procedure, shortened: (§6)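 Sabouraud-grown cells were shaken overnight (18 h, 120 rpm, 35°C) in RPMI 1640 with MOPS at pH 7.0, then washed and set at ~1 × 10^7 cells/ml. Attachment lasted 1.5 h at 37°C, and growth ran 24 h before challenge. Caspofungin was added in RPMI at 2–1,024 μg/ml (10 doublings) for 48 h at 35°C with shaking. XTT-menadione was read at 490 nm after 1 h at 35°C in the dark, with blank wells subtracted. MIC was taken as 50% reduction versus drug-free wells, and PG as >50% of control above MIC. Assays were run in duplicate.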

[17] = tested on: Candida metapsilosis; assay: Antimicrobial activity against Candida metapsilosis BR-A43 grown as biofilm assessed as concentration producing paradoxical growth after 48 hrs by XTT reduction assay; format: functional; procedure, shortened: as §6
[18] = tested on: Candida orthopsilosis; assay: Effect on morphology in Candida orthopsilosis grown as planktonic cells assessed as inhibition of hyphae and pseudohyphae at 64 ug/ml after 48 hrs; format: functional, organism-based
Procedure, shortened: (§7)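 Cells were taken from caspofungin-containing and drug-free wells of the planktonic broth microdilution test after 48 h. They were examined by light microscopy at ×400.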

[19] = tested on: Candida orthopsilosis; assay: Effect on morphology in Candida orthopsilosis grown as planktonic cells assessed as rounding and clumping at 64 ug/ml after 48 hrs; format: functional, organism-based; procedure, shortened: as §7
[20] = tested on: Candida tropicalis; assay: Effect on morphology in Candida tropicalis grown as biofilm assessed as inhibition of hyphae and pseudohyphae at 8 ug/ml after 48 hrs; format: functional, organism-based
Procedure, shortened: (§8)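 Overnight RPMI 1640 cultures (MOPS, pH 7.0) were washed and set to about 1 × 10^7 cells/ml, then attached to polystyrene wells for 1.5 h at 37°C at 75 rpm. After 24 h biofilm growth, wells were washed and given doubling caspofungin dilutions (2–1,024 μg/ml in RPMI) for 48 h at 35°C at 75 rpm. Biofilms were viewed in situ by inverted light microscopy at ×200 alongside drug-free wells.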

[21] = tested on: Candida parapsilosis; assay: Effect on morphology in Candida parapsilosis grown as biofilm assessed as inhibition of hyphae and pseudohyphae at 128 ug/ml after 48 hrs; format: functional, organism-based
Procedure, shortened: (§9)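 Biofilms formed in RPMI 1640 wells were exposed to caspofungin for 48 h and compared with drug-free control wells. Wells were examined in the plate under an inverted light microscope at ×200 and photographed.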

[22] = tested on: Candida tropicalis; assay: Effect on morphology in Candida tropicalis grown as biofilm assessed as rounding and clumping at 8 ug/ml after 48 hrs; format: functional, organism-based; procedure, shortened: as §8
[23] = tested on: Candida metapsilosis; assay: Effect on morphology in Candida metapsilosis grown as biofilm assessed as rounding and clumping at 16 ug/ml after 48 hrs; format: functional, organism-based; procedure, shortened: as §9

In the case of `CC[C@H](C)C[C@H](C)CCCCCCCCC(=O)N[C@H]1C[C@@H](O)[C@@H](NCCN)NC(=O)[C@@H]2[C@@H](O)CCN2C(=O)[C@H]([C@H](O)CCN)NC(=O)[C@H]([C@H](O)[C@@H](O)c2ccc(O)cc2)NC(=O)[C@@H]2C[C@@H](O)CN2C(=O)[C@H]([C@@H](C)O)NC1=O` [CASPOFUNGIN], the MIC [1] is reported as 0.5 µg/mL (≈ 0.457 µM), the MIC [2] is reported as 2 µg/mL (≈ 1.83 µM) and the MIC [3] is reported as 1 µg/mL (≈ 0.915 µM). The MIC [4] was 2 µg/mL (≈ 1.83 µM), the Activity [5] was 8 µg/mL and the Activity [6] was “Active”. For the same molecule, the Activity [7] was 16 µg/mL, the Activity [8] was 32 µg/mL and the Activity [9] was “inactive”. For the same molecule, the Activity [10] was “inactive”, the Activity [11] was “inactive” and the MIC [12] was 2 µg/mL (≈ 1.83 µM). The MIC [13] was 2 µg/mL (≈ 1.83 µM), the Activity [14] was “Active” and the Activity [15] was “Active”. The Activity [16] was 16 µg/mL, the Activity [17] was 16 µg/mL and the Activity [18] was “Active”. For the same molecule, the Activity [19] was “Active”, the Activity [20] was “Active” and the Activity [21] was “Active”. For the same molecule, the Activity [22] was “Active” and the Activity [23] was “Active”.
